Tests used:
Mus musculus [1] = experiment: Induction of sedative activity in po dosed ddY mouse assessed as potentiation of thiopental-induced response; assay type: functional
Outline: (§1)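 Male ddY mice (18–24 g) were dosed orally with compound suspended in 5% arabic gum, six mice per dose. Three or four doses were chosen from 100, 30, 10, 3, 1, 0.3 and 0.1 mg/kg. ED50 was calculated by the Litchfield-Wilcoxon method. Muscle relaxation was scored on an inclined wooden board, and fighting was induced by electrofootshock.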

Mus musculus [2] = experiment: Taming activity in po dosed electrofootshock-induced fighting ddY mouse; assay type: functional; outline: as §1
Mus musculus [3] = experiment: Toxicity in po dosed ddY mouse assessed as motor incoordination by rotarod test; assay type: organism-based; details: in vivo; outline: as §1
Mus musculus [4] = experiment: Anticonvulsant activity in po dosed ddY mouse assessed as reduction of pentylenetetrazole-induced seizure; assay type: functional; outline: as §1
Mus musculus [5] = experiment: Anticonvulsant activity in po dosed ddY mouse assessed as reduction of maximal electroshock-induced seizure; assay type: functional
Mus musculus [6] = experiment: Muscle relaxant activity in po dosed ddY mouse; assay type: functional; outline: as §1
[7] = Acute toxicity in po dosed ddY mouse assessed as mortality measured for 2 weeks; assay type: organism-based; details: in vivo
Outline: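 Male ddY mice (18–24 g) were dosed orally with compound suspended in 5% arabic gum. Groups of four received 1000 or 2000 mg/kg, and a group of eight received 3000 mg/kg. Deaths were recorded over a 2-week observation period.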

[8] = Ratio of compound ED50 to diazepam ED50 for toxicity in po dosed ddY mouse assessed as motor incoordination; assay type: organism-based; details: in vivo, read-out: Ratio ED50

Row | Compound | ED50 (Mus musculus [1]) [mg/kg] | ED50 (Mus musculus [2]) [mg/kg] | ED50 (Mus musculus [3]) [mg/kg] | ED50 (Mus musculus [4]) [mg/kg] | ED50 (Mus musculus [5]) [mg/kg] | ED50 (Mus musculus [6]) [mg/kg] | LD50 at 336 h [7] [mg/kg] | selectivity ratio [8]
1 | Fc1ccccc1C1=NCc2cccn2-c2ccc(Cl)cc21 | 5.2 | 39 | > 100 | 100 | > 100 | > 100 |  | 
2 | Clc1ccc2c(c1)C(c1ccccc1Cl)=NCc1cccn1-2 | 18 |  | > 100 |  |  |  |  | 
3 | Cc1cc2n(c1C)-c1ccc(Cl)cc1C(c1ccccc1Cl)=NC2 | 2.6 |  | 40 |  |  |  |  | 
4 | CN1C(=O)CN=C(c2ccccc2)c2cc(Cl)ccc21 [DIAZEPAM] | 0.3 |  | 5.4 | 0.6 |  | 0.6 |  | 
5 | Cc1ccc2n1-c1ccccc1C(c1ccccc1)=NC2 | 22 | > 100 | > 100 | > 100 | > 100 | > 100 |  | 
6 | Cc1ccc2n1-c1ccc(Cl)cc1C(c1ccccc1Cl)=NC2 | 2.8 |  | 100 |  |  |  |  | 
7 | Cc1ccc2n1-c1ccc([N+](=O)[O-])cc1C(c1ccccc1)=NC2 | 5.8 | > 100 | > 100 | ≥ 100 | > 100 | > 100 |  | 
8 | Cc1cc(C)n2c1CN=C(c1ccccc1F)c1cc(Cl)ccc1-2 | 2.4 |  | > 30 |  |  | 20.5 |  | 
9 | Cc1ccc2n1-c1ccc(Cl)cc1C(c1ccccc1F)=NC2 | 6.9 |  | > 100 |  |  |  |  | 
10 | Cc1cc2n(c1C)-c1ccc(Cl)cc1C(c1ccccc1)=NC2 | 21 |  | > 100 |  |  |  |  | 
11 | Cc1cc2n(c1C)-c1ccc(Cl)cc1C(c1ccccc1F)=NC2 | 8 |  | > 100 |  |  |  |  | 
12 | CCc1cc2n(c1C)-c1ccc(Cl)cc1C(c1ccccc1F)=NC2 | 2.2 |  | > 100 |  |  |  |  | 
13 | Cc1cc(C)n2c1CN=C(c1c(F)cccc1F)c1cc(Cl)ccc1-2 | 0.7 |  | 16.2 |  |  | 6.4 |  | 
14 | Clc1ccc2c(c1)C(c1ccccc1)=NCc1cccn1-2 | 44 |  | > 100 |  |  |  |  | 
15 | Cc1cc2n(c1C)-c1ccccc1C(c1ccccc1)=NC2 | > 30 | > 100 | > 100 | > 100 | > 100 | > 100 |  | 
16 | Cc1cc(C)n2c1CN=C(c1ccccc1Cl)c1cc(Cl)ccc1-2 | 0.34 |  | 15.5 | 1.4 |  |  | 930 | 2
17 | Cc1ccc2n1-c1ccc(Cl)cc1C(c1ccccc1)=NC2 | 46 | > 100 | > 100 | 100 | > 100 | > 100 |  | 
18 | CCc1cc2n(c1C)-c1ccc(Cl)cc1C(c1c(F)cccc1F)=NC2 | 3 |  | > 100 | 16.6 |  |  |  | 
19 | CCc1cc2n(c1C)-c1ccc(Cl)cc1C(c1ccccc1Cl)=NC2 | 0.6 |  | 16.2 |  |  |  |  | 

From ChEMBL document CHEMBL3244057, “Diazepines. 5. Synthesis and biological action of 6-phenyl-4H-pyrrolo[1,2-a][1,4]benzodiazepines” (J Med Chem, 1978)
